Values after ≈ are worked out from the molar mass of the structure shown.

One data set is filed under the species Cavia porcellus. The experiment in a line: Inhibition of acetylstrophantidin induced arrhythmia in guinea pig isolated right atria. The data set is classed as functional. The settings on record: read-out: ED50 (the source's name). Summed up:
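Isolated atrium in prewarmed 37 °C Krebs on an isometric force transducer, tension about 500 mg, equilibrated 1 h. Arrhythmogen (ethanolic stock) added at 5.0 μg/mL, raised to 7.5 μg/mL after 30 min if no arrhythmia. After 45 min, compound given in incremental doses every 20 min. ED is the cumulative dose restoring sinus rhythm for at least 3 min.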

Data set [1] in a line: Distribution coefficient of compound was determined in octanol-water system. It is filed as physicochemical.
A short description of data set [2]: Biological half-life was evaluated in whole human blood. It is filed as ADME, organism-based. Put shortly: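 Fresh heparinized blood from male volunteers and compound in saline preincubated separately 5 min at 37 °C, then mixed 1:1 (final 25 μg/mL) and shaken at 37 °C for 0, 1, 2.5, 5.0, 10, 20, 30 and 60 min. Stopped with acetonitrile, proteins spun down, supernatant assayed by HPLC on phenyl column. Half-life is the time to 50% loss of compound.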

For another data set, the species on record is Canis familiaris. In words: Inhibition of ouabain induced arrhythmia in the dog. The data set is classed as functional, Canis lupus familiaris. Summed up:
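Adult male mongrel dogs (10–17 kg) under pentobarbital (30 mg/kg iv), intubated, spontaneous breathing, lead II ECG. Ouabain iv bolus: 40 μg/kg, then 20 μg/kg at 30 min, then 5–10 μg/kg every 15 min until stable ventricular arrhythmia (>95% ectopic complexes) lasted 15 min. Compound infused iv at 0.5 mg/kg per min until sinus rhythm held ≥10 min.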

For `O=C(O)Cc1cc(CN2CCCC2)c(O)c(CN2CCCC2)c1`, the EC50 in the data set filed under Cavia porcellus was more than 200 µg/mL.
For the compound `CC(C)OC(=O)CCc1cc(CN2CCCC2)c(O)c(CN2CCCC2)c1`, in data set [1], the Distribution coefficient is listed as 0.62. In the data set listed under Cavia porcellus, the EC50 came out at 4 µg/mL (≈ 10.7 µM).
One may read the half-life as how long it takes for the measured level to halve. In turn, `CC(C)COC(=O)Cc1cc(CN2CCCC2)c(O)c(CN2CCCC2)c1` showed a Distribution coefficient in data set [1] of 1.25. The half-life in data set [2] came to 8.7 min. In the data set listed under Canis familiaris, the Active dose amounted to 11.8 mg/kg. In the data set listed under Cavia porcellus, the EC50 was found to be 5 µg/mL (≈ 13.4 µM).
For `CCCCOC(=O)CCCc1cc(CN2CCCC2)c(O)c(CN2CCCC2)c1`, the Distribution coefficient in data set [1] was determined as 12.8. The compound further had a half-life in data set [2] of 0.77 min. In the data set filed under Cavia porcellus, the EC50 stood at 0.33 µg/mL (≈ 0.82 µM).
For `CC(C)OC(=O)Cc1cc(CN2CCCC2)c(O)c(CN2CCCC2)c1`, the Distribution coefficient in data set [1] amounted to 0.39. Also, in the data set listed under Cavia porcellus, the EC50 amounted to 1 µg/mL (≈ 2.77 µM).
The compound `O=C(O)c1cc(CN2CCCC2)c(O)c(CN2CCCC2)c1` came in with an Active dose in the data set filed under Canis familiaris of more than 60 mg/kg. Also, the EC50 in the data set filed under Cavia porcellus was more than 30 µg/mL.
In data set [1], `CC(C)OC(=O)c1cc(CN2CCCC2)c(O)c(CN2CCCC2)c1` gave a Distribution coefficient of 0.37. Also, in the data set listed under Cavia porcellus, the EC50 stood at 11.4 µg/mL (≈ 32.9 µM).
In data set [1], `CC(C)COC(=O)CCCc1cc(CN2CCCC2)c(O)c(CN2CCCC2)c1` displayed a Distribution coefficient of 7.24. In data set [2], the half-life came out at 1.96 min. Further, the EC50 in the data set listed under Cavia porcellus is 2 µg/mL (≈ 4.97 µM).
With `CCCCOC(=O)CCc1cc(CN2CCCC2)c(O)c(CN2CCCC2)c1`, the Distribution coefficient in data set [1] worked out at 2. In data set [2], this compound showed a half-life of 22.1 min. The same compound displayed an Active dose in the data set filed under Canis familiaris of 11 mg/kg. The EC50 in the data set listed under Cavia porcellus came out at 2.5 µg/mL (≈ 6.43 µM).
Turning to `CCOC(=O)CCc1ccc(NC(=O)c2cc(CN3CCCC3)c(O)c(CN3CCCC3)c2)cc1`, in the data set filed under Canis familiaris, the Active dose was found to be 10.9 mg/kg.
In turn, `CCOC(=O)/C=C/c1ccc(NC(=O)c2cc(CN3CCCC3)c(O)c(CN3CCCC3)c2)cc1` showed an Active dose in the data set listed under Canis familiaris of 17.5 mg/kg.
Compound `CC(C)COC(=O)CCc1cc(CN2CCCC2)c(O)c(CN2CCCC2)c1` returned a Distribution coefficient in data set [1] of 1.54. In data set [2], this compound returned a half-life of 25.9 min. Besides, in the data set filed under Canis familiaris, the Active dose is 5 mg/kg. Besides, the EC50 in the data set filed under Cavia porcellus was found to be 14 µg/mL (≈ 36 µM).
`CCOC(=O)c1ccccc1NC(=O)c1cc(CN2CCCC2)c(O)c(CN2CCCC2)c1` had an Active dose in the data set listed under Canis familiaris of 1.75 mg/kg.
In turn, `CCOC(=O)Cc1cc(CN2CCCC2)c(O)c(CN2CCCC2)c1` gave a Distribution coefficient in data set [1] of 0.18. In the data set filed under Canis familiaris, this compound registered an Active dose of more than 7.5 mg/kg. Moreover, the EC50 in the data set filed under Cavia porcellus was found to be 17.2 µg/mL (≈ 49.6 µM).
The compound `CC(C)COC(=O)c1cc(CN2CCCC2)c(O)c(CN2CCCC2)c1` registered a Distribution coefficient in data set [1] of 1.47. Moreover, the EC50 in the data set filed under Cavia porcellus amounted to 2.3 µg/mL (≈ 6.38 µM).
In data set [1], `CCCOC(=O)CCc1cc(CN2CCCC2)c(O)c(CN2CCCC2)c1` returned a Distribution coefficient of 0.78. The same compound displayed a half-life in data set [2] of 36.1 min. The compound also returned an Active dose in the data set listed under Canis familiaris of 3 mg/kg. Moreover, the EC50 in the data set filed under Cavia porcellus was found to be 7 µg/mL (≈ 18.7 µM).
As for `CCCOC(=O)Cc1cc(CN2CCCC2)c(O)c(CN2CCCC2)c1`, the Distribution coefficient in data set [1] turned out to be 0.43. The compound further returned a half-life in data set [2] of 18.5 min. In the data set filed under Canis familiaris, the Active dose was 8.8 mg/kg. The EC50 in the data set listed under Cavia porcellus amounted to 10.3 µg/mL (≈ 28.6 µM).
For `CCC(C)OC(=O)c1cc(CN2CCCC2)c(O)c(CN2CCCC2)c1` (configuration not stated), the Distribution coefficient in data set [1] came to 1.12. Also, the Active dose in the data set listed under Canis familiaris was determined as 6.8 mg/kg. Moreover, in the data set listed under Cavia porcellus, the EC50 amounted to 6.7 µg/mL (≈ 18.6 µM).
For `O=C(O)CCc1cc(CN2CCCC2)c(O)c(CN2CCCC2)c1`, the EC50 in the data set listed under Cavia porcellus was more than 1000 µg/mL.
In data set [1], `CCCCOC(=O)Cc1cc(CN2CCCC2)c(O)c(CN2CCCC2)c1` returned a Distribution coefficient of 1.5. This compound also returned a half-life in data set [2] of 9.5 min. Also, in the data set listed under Canis familiaris, the Active dose was 7.3 mg/kg. In addition, the EC50 in the data set listed under Cavia porcellus turned out to be 13.3 µg/mL (≈ 35.5 µM).
In the data set filed under Canis familiaris, `CCOC(=O)c1ccc(NC(=O)c2cc(CN3CCCC3)c(O)c(CN3CCCC3)c2)cc1` showed an Active dose of 19 mg/kg.
Compound `O=C(Nc1ccccc1)c1cc(CN2CCCC2)c(O)c(CN2CCCC2)c1` returned a Distribution coefficient in data set [1] of 0.42. In the data set filed under Canis familiaris, this compound registered an Active dose of 2.5 mg/kg. Also, in the data set filed under Cavia porcellus, the EC50 came out at 11 µg/mL (≈ 29 µM).
`CCCOC(=O)CCCc1cc(CN2CCCC2)c(O)c(CN2CCCC2)c1` had a half-life in data set [2] of 2.1 min.
Compound `O=C(NCC1CCCCN1)c1cc(OCC(F)(F)F)ccc1OCC(F)(F)F` (configuration not stated) [FLECAINIDE] displayed a Distribution coefficient in data set [1] of 13.71. Also, the Active dose in the data set filed under Canis familiaris is 2.3 mg/kg. The EC50 in the data set listed under Cavia porcellus turned out to be 6 µg/mL (≈ 14.5 µM).
`CCN(CC)CC(=O)Nc1c(C)cccc1C` [LIDOCAINE]: the Distribution coefficient in data set [1] came to 19.19. In the data set listed under Canis familiaris, this compound registered an Active dose of 10.1 mg/kg. Besides, in the data set listed under Cavia porcellus, the EC50 came out at 6 µg/mL (≈ 25.6 µM).

(Values after ChEMBL document CHEMBL1124564, “Ester derivatives of 2,6-bis(1-pyrrolidinylmethyl)-4-benzamidophenol as short-acting antiarrhythmic agents. 1” (J Med Chem, 1989).)
